{
  "source": "paper PMC6177216",
  "about": "(Journal of controlled release : official journal of the …, 2018)",
  "key": {"[1]": {"tested_on": "MCF-7 human breast cancer cells", "assay": "MTT cytotoxicity assay in MCF-7 cells", "type": "cell-based", "settings": "for inhibition of cell proliferation (in words): MTT", "summary_of_the_method": "(§1)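 Cells seeded at 5×10³ (MCF-7) or 3×10³ (PC-3) per well and grown 24 h in DMEM with 10% FBS and 1% streptomycin/penicillin. They were then exposed for 48 h to various concentrations of test compound alone or combined with another anticancer agent. Viability was read by MTT. IC50 came from fitting an inhibitory normalised dose-response model with variable slope.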"}, "[2]": {"tested_on": "4T1.2 mouse breast cancer cells", "assay": "MTT cytotoxicity assay in 4T1.2 cells", "type": "cell-based"}, "[3]": {"tested_on": "PC-3 human prostate cancer cells", "assay": "MTT cytotoxicity assay in PC-3 cells", "type": "cell-based", "summary_of_the_method": "as §1"}, "GCS mRNA [4]": {"tested_on": "GCS mRNA", "assay": "GCS mRNA expression by real-time PCR in MCF-7 cells", "type": "cell-based, human", "settings": "48 h; for effect on GCS mRNA expression: various concentrations"}, "GCS mRNA [5]": {"tested_on": "GCS mRNA", "assay": "GCS mRNA expression by real-time PCR in 4T1.2 cells", "type": "cell-based, mouse", "settings": "48 h; for effect on GCS mRNA expression: various concentrations"}, "ceramides in MCF-7 cells": {"tested_on": "ceramides in MCF-7 cells", "assay": "Ceramide levels by LC/MS in MCF-7 cells", "type": "cell-based, human", "settings": "PPMP 1.7 μM and/or DOX 100 nM, 48 h", "summary_of_the_method": "(§2)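 Cells seeded at 2×10⁴ (4T1.2) or 6×10⁴ (MCF-7) per well in DMEM with 10% FBS and 1% penicillin-streptomycin for 24 h. Medium was then replaced with 2% FBS medium containing test compound, free or micellar. After 48 h, cells were washed with ice-cold D-PBS and lysed in 0.2% SDS, with an aliquot kept for protein assay. Lipids were resuspended in ACN/IPA/H₂O (1:1:1) and analysed by HPLC-ESI-MS/MS. Peak areas were quantified against C6-ceramide internal standard and normalised to protein.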"}, "ceramides in 4T1.2 cells": {"tested_on": "ceramides in 4T1.2 cells", "assay": "Ceramide levels by LC/MS in 4T1.2 cells", "type": "cell-based, mouse", "settings": "PPMP 1.7 μM and/or DOX 100 nM, 48 h", "summary_of_the_method": "as §2"}, "[6]": {"assay": "In vitro DOX release by dialysis in DPBS", "type": "physicochemical", "settings": "DOX 0.5 mg/mL", "summary_of_the_method": "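Dialysis release was run alongside free drug and drug loaded in a pharmacologically inert copolymer micelle as comparators. Cumulative release was followed from 0 to 72 h in triplicate.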"}, "[7]": {"assay": "Plasma pharmacokinetics of DOX", "type": "in vivo, tumor-free female CD1 mice", "settings": "DOX in plasma; i.v. 5 mg/kg DOX; CD1 mice"}},
  "note": "Like-named read-outs stand apart in the source and are kept apart here.",
  "data": [
    {"smiles": "CCCCCCCCCCCCC/C=C/[C@@H](O)[C@H](CO)NC(=O)CCCCC", "note": "[C6-ceramide]", "values": [
      {"measurement": "IC50", "setting": "[1]; read-out: D502, IC50 of drug 2 in single treatment, MCF-7, 48 h", "result": "6.2 ± 0.2", "unit": "µM"},
      {"measurement": "IC50", "setting": "[2]; read-out: D502, IC50 of drug 2 in single treatment, 4T1.2, 48 h", "result": "2.8 ± 0.2", "unit": "µM"},
      {"measurement": "IC50", "setting": "[3]; read-out: D502, IC50 of drug 2 in single treatment, PC-3, 48 h", "result": "1.6 ± 0.1", "unit": "µM"},
      {"measurement": "increase of GCS mRNA expression level", "setting": "GCS mRNA [4]; C6-ceramide 2 μM", "result": 6.5, "unit": "fold"},
      {"measurement": "effect on GCS mRNA expression", "setting": "GCS mRNA [4]", "result": "significant increases"},
      {"measurement": "effect on GCS mRNA expression", "setting": "GCS mRNA [5]", "result": "similarly observed"}
    ]},
    {"smiles": "CCCCCCCCCCCCCCCC(=O)NC(CN1CCOCC1)C(O)c1ccccc1", "note": "(centres unmarked) [PPMP, 1-phenyl-2-palmitoylamino-3-morpholino-1-propanol]", "values": [
      {"measurement": "IC50", "setting": "[1]; Homo sapiens, MCF7, 48 h, read-out: D501, IC50 of PPMP in single treatment", "result": "5.7 ± 0.4", "unit": "µM"},
      {"measurement": "inhibition of cell proliferation (in words)", "setting": "[1]; MCF-7, 48 h", "result": "concentration-dependent inhibition"},
      {"measurement": "cytotoxicity / inhibition of proliferation (in words)", "setting": "[2]; 4T1.2, 48 h, MTT", "result": "inhibited the proliferation"},
      {"measurement": "IC50", "setting": "[2]; Mus musculus, 4T1.2, 48 h, read-out: D501, IC50 of PPMP in single treatment", "result": "2.2 ± 0.1", "unit": "µM"},
      {"measurement": "IC50", "setting": "[3]; Homo sapiens, PC-3, 48 h, read-out: D501, IC50 of PPMP in single treatment", "result": "3.4 ± 0.1", "unit": "µM"},
      {"measurement": "effect on DOX-induced upregulation of GCS mRNA expression", "setting": "GCS mRNA [4]; PPMP 1.7 μM, DOX 100 nM", "result": "effective in inhibiting"},
      {"measurement": "effect on basal level of GCS mRNA", "setting": "GCS mRNA [4]; PPMP concentration 1.7 μM", "result": "significant decreases"},
      {"measurement": "effect on DOX-induced upregulation of GCS mRNA expression", "setting": "GCS mRNA [5]; PPMP 1.7 μM, DOX 100 nM", "result": "effective in inhibiting"},
      {"measurement": "effect on basal level of GCS mRNA", "setting": "GCS mRNA [5]; PPMP concentration 1.7 μM", "result": "significant decreases"},
      {"measurement": "effect on amount of C16 ceramide", "setting": "ceramides in MCF-7 cells", "result": "modest increase"},
      {"measurement": "effect on amount of C16 ceramide", "setting": "ceramides in 4T1.2 cells", "result": "modest increase"}
    ]},
    {"smiles": "CC(=O)O[C@H]1C(=O)[C@@]2(C)[C@H]([C@H](OC(=O)c3ccccc3)[C@]3(O)C[C@H](OC(=O)[C@H](O)[C@@H](NC(=O)c4ccccc4)c4ccccc4)C(C)=C1C3(C)C)[C@]1(OC(C)=O)CO[C@@H]1C[C@@H]2O", "note": "[PTX, paclitaxel]", "values": [
      {"measurement": "IC50", "setting": "[1]; Homo sapiens, MCF7, 48 h, read-out: D502, IC50 of drug 2 in single treatment", "result": "7.14 ± 1.87", "unit": "µg/mL"},
      {"measurement": "IC50", "setting": "[2]; Mus musculus, 4T1.2, 48 h, read-out: D502, IC50 of drug 2 in single treatment", "result": "0.108 ± 0.0181", "unit": "µg/mL"},
      {"measurement": "IC50", "setting": "[3]; Homo sapiens, PC-3, 48 h, read-out: D502, IC50 of drug 2 in single treatment", "result": "0.0043 ± 0.0002", "unit": "µg/mL"},
      {"measurement": "effect on GCS mRNA expression", "setting": "GCS mRNA [4]", "result": "significant induction"},
      {"measurement": "effect on GCS mRNA expression", "setting": "GCS mRNA [5]", "result": "not in 4T1.2 cells"}
    ]},
    {"smiles": "COc1cccc2c1C(=O)c1c(O)c3c(c(O)c1C2=O)C[C@@](O)(C(=O)CO)C[C@@H]3O[C@H]1C[C@H](N)[C@H](O)[C@H](C)O1", "note": "[DOX, Doxorubicin]", "values": [
      {"measurement": "inhibition of cell proliferation (in words)", "setting": "[1]; MCF-7, 48 h", "result": "concentration-dependent inhibition"},
      {"measurement": "increase of GCS mRNA expression level", "setting": "GCS mRNA [4]; DOX 200 nM", "result": 4.2, "unit": "fold"},
      {"measurement": "effect on GCS mRNA expression", "setting": "GCS mRNA [4]", "result": "significant increases"},
      {"measurement": "effect on GCS mRNA expression", "setting": "GCS mRNA [5]", "result": "similarly observed"},
      {"measurement": "effect on amount of C16 ceramide", "setting": "ceramides in MCF-7 cells", "result": "significantly induced"},
      {"measurement": "effect on amount of C16 ceramide", "setting": "ceramides in 4T1.2 cells", "result": "significantly induced"},
      {"measurement": "DOX released", "setting": "[6]; in 2 h", "result": "Forty eight"},
      {"measurement": "DOX released", "setting": "[6]; within 12 h", "result": "around 83%"},
      {"measurement": "AUC0−∞", "setting": "[7]", "result": 9200, "unit": "ng·h/mL"},
      {"measurement": "CL", "setting": "[7]", "result": 10.87, "unit": "µL/h"},
      {"measurement": "Cmax", "setting": "[7]", "result": 4410, "unit": "µg/mL"},
      {"measurement": "T1/2", "setting": "[7]", "result": 3.35, "unit": "h"},
      {"measurement": "Vd", "setting": "[7]", "result": 52.49, "unit": "µL"}
    ]}
  ]
}
